Source: ChEMBL document CHEMBL4396876, “Antisulfatase, Osteogenic, and Anticancer Activities of Steroid Sulfatase Inhibitor EO-33 in Mice” (J Med Chem, 2019)

How the values were obtained:
[1] = Plasma concentration in Balb/c mouse at 10 mg/kg, sc administered as single dose using MC/EtOH formulation measured after 3 hrs by LC-MS/MS analysis; assay type: ADME, organism-based
Summary of the method: (§1)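 Female Balb/c mice, fasted 8 h with free water, given a single dose in 0.1 mL vehicle: EO-33 dissolved in EtOH, then aqueous 0.4% methylcellulose added to a final 8% EtOH. Sacrificed under isoflurane at 1, 3, 7, 12 and 24 h (2–3 mice/group). Cardiac blood collected into K-EDTA and plasma stored at −80 °C. LC-MS/MS on 100 µL plasma. AUC0-24h taken from the five time points.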

[2] = test system: MCF7; assay: Antitumor activity against human MCF7 cells xenografted in nu/nu Br athymic mouse assessed as effect on […]-stimulated tumor growth by measuring tumor size at 30 mg/kg, sc administered 6 days per week for […] using MC/EtOH formulation measured post-last dose (reference value: 171 %); assay type: functional
[3] = AUC (0 to 24 hrs) in Balb/c mouse assessed as (4-(((furan-2-ylmethyl)((5-methylthiophen-2-yl)methyl)amino)methyl)phenyl)(7-hydroxy-3,4-dihydroisoquinolin-2(1H)-yl)methanone level at 30 mg/kg, po administered via gavage as single dose using MC/EtOH formulation by LC-MS/MS analysis; assay type: ADME, organism-based; set-up: dose 30 mg/kg, time < 24 hr, route oral; conditions: in vivo
[4] = test system: Mus musculus; assay: Ex vivo inhibition of STS in ovariectomized Balb/c mouse liver homogenates assessed as reduction in transformation of [3H]-E1S into [3H]-E1 at 15 mg/kg, sc administered twice daily starting from day 2 to day 10 using MC/EtOH formulation and E1S addition on day 5 to 10 measured on day 11 by liquid scintillation counting method relative to control; assay type: functional
Summary of the method: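 Livers collected on day 11 from the OVX Balb/c uterotrophic protocol and homogenized in cold pH 7.4 phosphate buffer with protease inhibitors. 2000 g supernatant, 100 or 500 µg protein, incubated with [3H]-E1S/E1S (final 1 µM) in PBS for 2 h at 37 °C. Xylene extraction, then scintillation counting of both phases. Result given as % E1 formed. Triplicate.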

[5] = Plasma concentration in Balb/c mouse at 30 mg/kg, po administered via gavage as single dose using SO/DMSO formulation measured after 7 hrs by LC-MS/MS analysis; assay type: ADME, organism-based
Summary of the method: (§2)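 Female Balb/c mice, fasted 8 h, given a single dose in 0.1 mL of PG or sunflower oil holding a final 8% DMSO. Sacrificed under isoflurane at 7 h (2–3 mice/group). Cardiac blood collected into K-EDTA and plasma analysed by LC-MS/MS.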

[6] = Plasma concentration in Balb/c mouse at 30 mg/kg, po administered via gavage as single dose using MC/EtOH formulation measured after 12 hrs by LC-MS/MS analysis; assay type: ADME, organism-based; summary of the method: as §1
[7] = Plasma concentration in Balb/c mouse at 30 mg/kg, sc administered as single dose using MC/EtOH formulation measured after 3 hrs by LC-MS/MS analysis; assay type: ADME, organism-based; summary of the method: as §1
[8] = test system: Mus musculus; assay: Anti-estrogenic activity in ovariectomized Balb/c mouse assessed as reversal of E1-induced estrogenic effect at 30 mg/kg, sc administered once daily starting from day 2 to day 10 using MC/EtOH formulation and E1 addition on day 5 to 10 measured on day 11; assay type: organism-based; conditions: in vivo
Summary of the method: (§3)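 Female Balb/c mice (15–20 g) ovariectomized under isoflurane, 5/group. Inhibitor given SC in 0.1 mL MC:EtOH (92:8) on days 2–10. E1S (2 µg/mouse, BID) or E1 (0.06 µg/mouse, ID) given SC on days 5–10. Vehicle controls included. Uterus dissected and weighed on day 11. Means ± SEM.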

[9] = Plasma concentration in Balb/c mouse at 30 mg/kg, po administered via gavage as single dose using MC/EtOH formulation measured after 3 hrs by LC-MS/MS analysis; assay type: ADME, organism-based; summary of the method: as §1
[10] = Hepatotoxicity in ovariectomized-induced C57BL/6 mouse model of osteoporosis assessed as effect on liver weight at 30 mg/kg, sc administered 6 days per week for 70 days using MC/EtOH formulation measured post last dose by necropsy analysis; assay type: toxicity, organism-based; conditions: in vivo
[11] = AUC (0 to 24 hrs) in Balb/c mouse at 2 mg/kg, sc administered as single dose using MC/EtOH formulation by LC-MS/MS analysis; assay type: ADME, organism-based; set-up: dose 2 mg/kg, time < 24 hr, route subcutaneous; conditions: in vivo; summary of the method: as §1
[12] = test system: Mus musculus; assay: Osteogenic activity in ovariectomized-induced C57BL/6 mouse model of osteoporosis assessed as recovery of tibia calcium content at 30 mg/kg, sc administered 6 days per week for 70 days using MC/EtOH formulation by Triple Quad ICP-MS analysis relative to control; assay type: functional
Summary of the method: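 Female C57BL/6 mice (63–70 days) ovariectomized under isoflurane; sham controls kept. 8/group, dosed SC in 0.1 mL MC:EtOH (92:8) for 70 days. Tibias excised and weighed (mg/g body weight). Calcium measured by ICP-MS after calcination at 600 °C for 6 h and HNO3 microwave digestion; expressed as mg/g tibia.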

[13] = test system: Mus musculus; assay: In vivo inhibition of STS in ovariectomized Balb/c mouse assessed as reduction in E1S-stimulated uterus weight at 30 mg/kg, sc administered twice daily starting from day 2 to day 10 using MC/EtOH formulation and E1S addition on day 5 to 10 measured on day 11 relative to control; assay type: functional; summary of the method: as §3
[14] = AUC (0 to 24 hrs) in Balb/c mouse assessed as (4-(((furan-2-ylmethyl)((5-methylthiophen-2-yl)methyl)amino)methyl)phenyl)(7-hydroxy-3,4-dihydroisoquinolin-2(1H)-yl)methanone level at 30 mg/kg, sc administered as single dose using MC/EtOH formulation by LC-MS/MS analysis; assay type: ADME, organism-based; set-up: time < 24 hr, dose 30 mg/kg, route subcutaneous; conditions: in vivo
[15] = Plasma concentration in Balb/c mouse at 30 mg/kg, sc administered as single dose using MC/EtOH formulation measured after 7 hrs by LC-MS/MS analysis; assay type: ADME, organism-based; summary of the method: as §1
[16] = Lipophilicity, log P of the compound; assay type: physicochemical; conditions: octanol/water
[17] = test system: Mus musculus; assay: In vivo inhibition of STS in ovariectomized Balb/c mouse assessed as reduction in E1S-stimulated uterus weight at 15 mg/kg, sc administered twice daily starting from day 2 to day 10 using MC/EtOH formulation and E1S addition on day 5 to 10 measured on day 11 relative to control; assay type: functional; summary of the method: as §3
[18] = test system: Mus musculus; assay: In vivo inhibition of STS in ovariectomized Balb/c mouse assessed as reduction in E1S-stimulated uterus weight at 30 mg/kg, sc administered once daily starting from day 2 to day 10 using MC/EtOH formulation and E1S addition on day 5 to 10 measured on day 11 relative to control; assay type: functional; summary of the method: as §3
[19] = Plasma concentration in Balb/c mouse at 30 mg/kg, sc administered as single dose using PG/DMSO formulation measured after 7 hrs by LC-MS/MS analysis; assay type: ADME, organism-based; summary of the method: as §2
[20] = Plasma concentration in Balb/c mouse at 10 mg/kg, sc administered as single dose using MC/EtOH formulation measured after 12 hrs by LC-MS/MS analysis; assay type: ADME, organism-based; summary of the method: as §1
[21] = Plasma concentration in Balb/c mouse at 30 mg/kg, sc administered as single dose using MC/EtOH formulation measured after 24 hrs by LC-MS/MS analysis; assay type: ADME, organism-based; summary of the method: as §1
[22] = Plasma concentration in Balb/c mouse at 30 mg/kg, sc administered as single dose using MC/EtOH formulation measured after 12 hrs by LC-MS/MS analysis; assay type: ADME, organism-based; summary of the method: as §1
[23] = Plasma concentration in Balb/c mouse at 30 mg/kg, po administered via gavage as single dose using MC/EtOH formulation measured at 1 hr by LC-MS/MS analysis; assay type: ADME, organism-based; summary of the method: as §1

**Q.** What does the source list for `Cc1ccc(CN(Cc2ccc(C(=O)N3CCc4ccc(OS(N)(=O)=O)cc4C3)cc2)Cc2ccco2)s1`?
**A.** concentration at 3 h [1]: 398 ng/mL; Activity [2]: 72%; AUC [3]: 10 ng·h/mL; inhibition in vivo at 15 mg/kg [4]: 71%; concentration at 7 h [5]: 49 ng/mL; concentration at 12 h [6]: 3 ng/mL; concentration at 3 h [7]: 2190 ng/mL; Activity [8]: Non-Toxic; concentration at 3 h [9]: 19 ng/mL; Activity [10]: Non-Toxic; AUC(0-t) at 24 h [11]: 1130 ng·h/mL; Activity [12]: 71%; inhibition in vivo at 30 mg/kg [13]: 69%; AUC [14]: 269 ng·h/mL; concentration at 7 h [15]: 530 ng/mL; logP [16]: 4.02; inhibition in vivo at 15 mg/kg [17]: 49%; inhibition in vivo at 30 mg/kg [18]: 42%; concentration at 7 h [19]: 381 ng/mL; concentration at 12 h [20]: 4 ng/mL; concentration at 24 h [21]: 13 ng/mL; concentration at 12 h [22]: 64 ng/mL; concentration at 1 h [23]: 308 ng/mL
